Blank lines part the entries; values can stand above or below the compound they belong to.
Key:
[1] = Apparent permeability across apical to basolateral side in MDCK cells expressing MDR1; type: ADME, cell-based, Canis lupus familiaris; details: dog
[2] = Volume of distribution at steady state in C57Bl/6 mouse plasma at 2.5 mg/kg, iv; type: ADME, organism-based; details: read-out: Vdss
In short: (§1)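 Fed male C57Bl/6 mice were dosed intravenously, and plasma was sampled to derive half-life, plasma clearance and steady-state volume of distribution. The iv dose differed per compound (5, 1 or 2.5 mg/kg).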

[3] = Tmax in C57Bl/6 mouse brain at 10 mg/kg, po; type: ADME, organism-based
In short: (§2)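 A single 10 mg/kg oral gavage dose was given to fed male C57Bl/6 mice. Concentrations were measured in plasma, brain and muscle to derive Cmax, Tmax and AUC, with Cmax and AUC normalised to dose.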

[4] = Oral bioavailability in C57Bl/6 mouse plasma at 10 mg/kg; type: ADME, organism-based
Brain [5] = test: Dose normalized Cmax in C57Bl/6 mouse brain at 10 mg/kg, po; type: ADME, organism-based; details: in vivo; in short: as §2
Brain [6] = test: Dose normalized AUC in C57Bl/6 mouse brain at 10 mg/kg, po; type: ADME, organism-based; details: in vivo; in short: as §2
Muscle tissue [7] = test: Dose normalized Cmax in C57Bl/6 mouse muscle at 10 mg/kg, po; type: ADME, organism-based; details: in vivo; in short: as §2
[8] = Tmax in C57Bl/6 mouse plasma at 10 mg/kg, po; type: ADME, organism-based; in short: as §2
Plasma [9] = test: Dose normalized AUC in C57Bl/6 mouse plasma at 10 mg/kg, po; type: ADME, organism-based; details: in vivo; in short: as §2
Muscle tissue [10] = test: Dose normalized AUC in C57Bl/6 mouse muscle at 10 mg/kg, po; type: ADME, organism-based; details: in vivo; in short: as §2
[11] = Tmax in C57Bl/6 mouse muscle at 10 mg/kg, po; type: ADME, organism-based, Muscle tissue; in short: as §2
Plasma [12] = test: Dose normalized Cmax in C57Bl/6 mouse plasma at 10 mg/kg, po; type: ADME, organism-based; details: in vivo; in short: as §2
[13] = Volume of distribution at steady state in C57Bl/6 mouse plasma at 1 mg/kg, iv; type: ADME, organism-based; details: read-out: Vdss; in short: as §1
[14] = Volume of distribution at steady state in C57Bl/6 mouse plasma at 5 mg/kg, iv; type: ADME, organism-based; details: read-out: Vdss; in short: as §1

Compound: O=C(NO)[C@@H]1[C@H](c2ccccc2)[C@H]1c1ccc(-c2nccc(C(F)(F)F)n2)cc1
Papp A→B [1]: 11.4 ×10⁻⁶ cm/s

Compound: Cc1cnc(-c2ccc([C@@H]3[C@@H](c4ccccc4)[C@@]3(F)C(=O)NO)cc2)nc1
Papp A→B [1]: 36.9 ×10⁻⁶ cm/s

Compound: O=C(NO)[C@]1(F)[C@H](c2ccccc2)[C@H]1c1ccc(-c2cnco2)cc1
Papp A→B [1]: 48.7 ×10⁻⁶ cm/s

Compound: O=C(NO)[C@]1(F)[C@H](c2ccccc2)[C@H]1c1ccc(-c2ncc(Cl)cn2)cc1
Papp A→B [1]: < 1 ×10⁻⁶ cm/s

Compound: O=C(NO)[C@]1(F)[C@H](c2ccccc2)[C@H]1c1ccc(-c2nccc(C(F)(F)F)n2)cc1
Papp A→B [1]: 7 ×10⁻⁶ cm/s

Compound: O=C(NO)[C@]1(F)[C@H](c2ccccc2)[C@H]1c1ccc(-c2ncc(F)cn2)cc1
Tmax [3]: 30 min
bioavailability [4]: 79%
Cmax/dose (Brain [5]): 780 nM·kg/mg
AUC/dose (Brain [6]): 1900 nM·kg·h/mg
Cmax/dose (Muscle tissue [7]): 290 nM·kg/mg
Papp A→B [1]: 41.8 ×10⁻⁶ cm/s
Tmax [8]: 15 min
AUC/dose (Plasma [9]): 480 nM·kg·h/mg
AUC/dose (Muscle tissue [10]): 640 nM·kg·h/mg
Vd [13]: 5.1 L/kg
Tmax [11]: 30 min
Cmax/dose (Plasma [12]): 180 nM·kg/mg

Compound: Cc1cnc(-c2ccc([C@@H]3[C@@H](c4ccccc4)[C@@]3(C)C(=O)NO)cc2)nc1
Papp A→B [1]: 39.1 ×10⁻⁶ cm/s

The remaining lines, values ahead:

Vd [2]: 10 L/kg
Tmax [3]: 60 min
bioavailability [4]: 100%
Cmax/dose (Brain [5]): 120 nM·kg/mg
AUC/dose (Brain [6]): 580 nM·kg·h/mg
Cmax/dose (Muscle tissue [7]): 56 nM·kg/mg
Papp A→B [1]: 19.2 ×10⁻⁶ cm/s
Tmax [8]: 15 min
AUC/dose (Plasma [9]): 660 nM·kg·h/mg
AUC/dose (Muscle tissue [10]): 300 nM·kg·h/mg
Tmax [11]: 30 min
Cmax/dose (Plasma [12]): 150 nM·kg/mg
Compound: O=C(NO)[C@]1(F)[C@H](c2ccccc2)[C@H]1c1ccc(-c2ncc(OC(F)F)cn2)cc1

Papp A→B [1]: 12.9 ×10⁻⁶ cm/s
Compound: O=C(NO)[C@@H]1[C@H](c2ccccc2)[C@H]1c1ccc(-c2ncc(OC(F)F)cn2)cc1

Papp A→B [1]: 38 ×10⁻⁶ cm/s
Compound: O=C(NO)[C@@H]1[C@H](c2ccccc2)[C@H]1c1ccc(-c2ncc(Cl)cn2)cc1

Tmax [3]: 30 min
bioavailability [4]: 100%
Vd [14]: 4.1 L/kg
Cmax/dose (Brain [5]): 570 nM·kg/mg
AUC/dose (Brain [6]): 830 nM·kg·h/mg
Cmax/dose (Muscle tissue [7]): 320 nM·kg/mg
Tmax [8]: 30 min
AUC/dose (Plasma [9]): 110 nM·kg·h/mg
AUC/dose (Muscle tissue [10]): 330 nM·kg·h/mg
Tmax [11]: 30 min
Cmax/dose (Plasma [12]): 97 nM·kg/mg
Compound: O=C(NO)[C@@H]1[C@H](c2ccccc2)[C@H]1c1ccc(-c2ncc(F)cn2)cc1

Papp A→B [1]: 37.5 ×10⁻⁶ cm/s
Compound: Cc1cnc(-c2ccc([C@H]3[C@H](C(=O)NO)[C@@H]3c3ccccc3)cc2)nc1
